Results on five compounds are retold here after ChEMBL document CHEMBL1141446, “Uncovering biosynthetic potential of plant-associated fungi: effect of culture conditions on metabolite production by Paraphaeosphaeria quadriseptata and Chaetomium chiversii” (J Nat Prod, 2007).

In one test the test system is NCI-H460. Briefly: Antiproliferative activity against human NCI-H460 cells by MTT assay. It is filed as functional, cell-based. The gist of the method: (§1)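 Cells were exposed for 72 h to serial dilutions of test compound in RPMI 1640 supplemented with 10% fetal bovine serum. Viability was read by MTT assay, and IC50 was taken as the concentration giving 50% inhibition of proliferation/survival. A positive control was run alongside.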
For orientation: Tetrazolium assays rely on reduction of a dye to a coloured formazan, in cell work by metabolically active cells.

For a further test, the system named is MCF7. Briefly: Antiproliferative activity against human MCF7 cells by MTT assay. The test is classed as functional, cell-based. An outline of the steps: as §1
For the next test, the system named is SF-268. Briefly: Antiproliferative activity against human SF268 cells by MTT assay. It is filed as functional, cell-based. An outline of the steps: as §1
The species named for a further test is Mus musculus. Briefly: Induction of heat shock in mouse 3T3-Y9/B12 reporter cells at 5 uM by heat shock induction assay. It is filed as functional.

Calls of active or inactive are those of the source. The calls are words filed in the database; no cut-off is given here.

On to `C[C@@H]1C[C@H]2O[C@@H]2C[C@H](O)/C=C/C(=O)Cc2cc(O)cc(O)c2C(=O)O1`, for which the IC50 (usually the midpoint of a concentration-inhibition curve) in the test with NCI-H460 stood at 300 nM; in the test with MCF7 it was 150 nM; in the test on SF-268 it was 550 nM. Besides, in the test listed under Mus musculus, the result was Active.

Turning to `C[C@@H]1C[C@H]2O[C@@H]2/C=C\C=C\C(=O)Cc2c(Cl)c(O)cc(O)c2C(=O)O1`, the outcome in the test listed under Mus musculus was Active.

`COc1cccc2c1C(=O)c1c(O)c3c(c(O)c1C2=O)C[C@@](O)(C(=O)CO)C[C@@H]3O[C@H]1C[C@H](N)[C@H](O)[C@H](C)O1` [DOXORUBICIN] came in with an IC50 with NCI-H460 of 10 nM.

Consider `C[C@@H]1C[C@H]2O[C@@H]2CC/C=C/C(=O)Cc2cc(O)cc(O)c2C(=O)O1` [MONOCILLIN III], for which the results for the concentration for half-maximal inhibition (IC50) in the test on NCI-H460, in the test on MCF7 and in the test with SF-268 were 500 nM, 400 nM and 300 nM, respectively. The outcome in the test listed under Mus musculus was Active.

`C[C@@H]1C[C@H]2O[C@@H]2/C=C\C=C\C(=O)Cc2cc(O)cc(O)c2C(=O)O1` [MONOCILLIN I]: the IC50 in the test with NCI-H460 is 350 nM; in the test with MCF7, 600 nM; in the test with SF-268, 720 nM. Moreover, the outcome in the test listed under Mus musculus was Active.
